# Screening data deposited in PubChem BioAssay by several laboratories.
# Most compounds without a hit are left out; they make up all but 2.5% or so of the library.
# T cell HTS – T cell immune modulation candidate; response (vesicle binding), % at 7 µM; 2C CD8+ T cell-vesicle binding, flow cytometry; active compounds read low; actives 0.068% (n = 330,000);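 active = response, share of CD8 T cells binding vesicles, and their 90th percentile fluorescence all below set limits, cut at about 80% in these data, passing the limit was not always enough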;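 also: values below 100% mean blocked vesicle binding to the CD8+ T cells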
#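 Incubation: binding step 1.5 h, 37 °C, antibody labelling 20 min, ice; system: murine 2C transgenic CD8+ T lymphocytes; technique: cytometric PE anti-B7-1 and Alexa647 anti-CD8 signals after 1% paraformaldehyde fixation; also added: QL9-charged Drosophila Ld/ICAM-1/B7-1 vesicles; control set: naked versus QL9-loaded vesicles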
# UCH37 inh – blocks the human deubiquitinase UCH37; Q9Y5K5; purified proteasome/UCH37, Ub-AMC cleavage fluorescence; inhibition, % (no concentration beside the values); actives 0.33% (n = 330,000); AID 588478;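 active = mean inhibition over replicate wells above about 20%, limit read from the data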;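 also: 0% = compound-free wells with enzyme and 100% = wells lacking proteasome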
# Target sequence (Q9Y5K5 whole entry, looked up): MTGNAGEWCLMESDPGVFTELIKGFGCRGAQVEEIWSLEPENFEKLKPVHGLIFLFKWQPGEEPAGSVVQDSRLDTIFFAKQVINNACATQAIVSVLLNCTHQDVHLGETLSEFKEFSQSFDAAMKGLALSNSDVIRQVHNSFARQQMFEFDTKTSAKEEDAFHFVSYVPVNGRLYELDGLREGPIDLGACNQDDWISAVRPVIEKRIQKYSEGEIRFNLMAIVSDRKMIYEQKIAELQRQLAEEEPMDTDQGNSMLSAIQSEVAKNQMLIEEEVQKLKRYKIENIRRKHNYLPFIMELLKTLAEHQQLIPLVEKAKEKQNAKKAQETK
#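 Test system – human UCH37 enzyme supplied as purified proteasome complex · Incubation – 30 min preincubation with enzyme, 25 min cleavage at room temperature · Detection – AMC fluorescence from Ub-AMC cleavage, excitation 355 nm, emission 460 nm · Benchmarks – no-proteasome wells (full inhibition) and compound-free wells (no inhibition)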
# MEKK2mut PB1 HTS – signal of MEK5 binding to mutant human MEKK2 PB1 domain; bead flow cytometry, Alexa488-MEK5 binding to MEKK2 mutant; percent response, % at 10 µM; actives 0.35% (n = 290,000); AID 1530; in the data active = percent response above about 24%, passing the limit was not always enough
# MEKK2wt PB1 HTS – raises or lowers MEK5 binding to wildtype human MEKK2 PB1 domain | bead flow cytometry, Alexa488-MEK5 binding to MEKK2 WT; actives lie on both sides | Q9Y2U5 | AID 1531 | actives 1.1% (n = 290,000) | binding response (% of control), % at 10 µM; in the data active = binding response below about 67% or above about 130%
# Rce1 inhib – yeast Ras-converting enzyme inhibition | Q03530 | yeast membranes, quenched prenylated peptide cleavage fluorescence | calls only | actives 0.27% (n = 290,000) | AID 2563;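 active = fall in fluorescence gain of 50% or more versus controls, with final raw signal at or below 3038400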;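 also: plate controls were neutral control wells for no effect and wells lacking membranes for full effect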
# MEKK3 PB1 HTS – modulators (inhibitors or enhancers) of MEK5 binding to human MEKK3 PB1 domain; Q99759; bead-based flow cytometry, Alexa488-MEK5 binding to MEKK3; actives lie on both sides; 0 = blocked by unlabeled MEK5, 100 = vehicle; binding response (% of control), % at 10 µM; actives 1.4% (n = 290,000); AID 1529;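 active = binding response more than 3 SD above or below the average of its plate-row segment, actives on both sides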;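 also: Alexa488 bead fluorescence after subtracting the streptavidin-only scavenger bead signal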
# MEKK2wt confirm – raises or lowers MEK5 binding to wildtype human MEKK2, retest. shares compounds with MEKK3 PB1 HTS. bead flow cytometry, Alexa488-MEK5 binding to MEKK2 WT; actives lie on both sides. binding response (% of control), % at 10 µM. actives 2.4% (n = 5,900). AID 1892; in the data active = binding response below about 16% or above about 210%; inactive = in between
# MEKK2mut-MEK5 – signal of MEK5 binding to mutant human MEKK2, retest; actives 2% (n = 5,900); bead flow cytometry, Alexa488-MEK5 binding to MEKK2 mutant; percent response, % at 10 µM; shares compounds with MEKK3 PB1 HTS; in the data active = percent response mostly above about 71%, no sharp cut-off; inactive = mostly below about 38%;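 also: higher means compound restores mutant binding toward wildtype level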
# MEKK3-MEK5 inh – confirmation of inhibitors of MEK5 binding to human MEKK3. shares compounds with MEKK3 PB1 HTS. AID 1894. binding response (% of control), % at 10 µM. actives 1.8% (n = 5,900). bead flow cytometry, Alexa488-MEK5 binding to MEKK3; active compounds read low;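 active = binding response below 72% of control, or above a set upper limit, though filed actives all read lower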;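 also: 100% = DMSO only wells and 0% = binding blocked by excess unlabeled MEK5; lower values mean stronger disruption of MEK5 binding to MEKK3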
# An asterisk follows results filed as active; i = inactive; / = not tested or not shown; + = active, no number; [ ] = another dose, or the depositor's remark.
SMILES,T cell HTS,UCH37 inh,MEKK2mut PB1 HTS,MEKK2wt PB1 HTS,Rce1 inhib,MEKK3 PB1 HTS,MEKK2wt confirm,MEKK2mut-MEK5,MEKK3-MEK5 inh
O=C(CCCN1C(=O)c2ccccc2C1=O)NCc1ccc(F)cc1,274.6,4.0,33.0*,117.0,i,115.0,91.0,-7.0,90.0
Cc1noc(/C=C/c2cccs2)c1S(=O)(=O)N1CCC(C(=O)NCCCN2CCC(C)CC2)CC1,242.3,11.4,57.0*,186.0*,i,106.0,115.0,7.0,103.0
O=C(NCc1ccc(Cl)cc1)C1CCC(CNS(=O)(=O)c2ccccc2)CC1 (stereo not given),179.3,6.6,8.0,101.0,i,102.0,/,/,/
CCCCOc1ccc(C=NNC(=O)c2nnn(-c3nonc3N)c2CN2CCCCCC2)cc1,/,1.2,/,/,/,/,/,/,/
CCn1c(C)nc2cc(C(=O)NN=Cc3ccc(O)c(O)c3O)ccc21,/,17.2,/,/,/,/,/,/,/
CC(=NNC(=O)CSCc1ccccc1Cl)c1cc(O)ccc1O,/,2.8,/,/,/,/,/,/,/
CC(=O)c1c(C)[nH]c(C(=O)Nc2ccc(Cl)c(S(=O)(=O)N3CCOCC3)c2)c1C,268.8,4.1,12.0,99.0,i,103.0,/,/,/
O=C(O)/C=C/c1ccc([N+](=O)[O-])o1,194.4,12.0,-55.0,115.0,/,130.0*,101.0,-5.0,102.0
CC(C)C(=O)Nc1ccc(N2CCCC2)c(Cl)c1,413.4,-1.2,3.0,123.0,i,151.0*,102.0,-1.0,99.0
O=C(O)c1cccc(-c2ccc(C=Nn3cnnc3)o2)c1,/,-3.4,/,/,/,/,/,/,/
COc1ccc(C(C)=NNC(=O)CNC(=O)/C=C\c2ccccc2)c(OC)c1,/,0.2,/,/,/,/,/,/,/
Cc1ccc(Nc2nc(CSc3nnc(-c4ccc(F)cc4)n3C)cs2)cc1,255.4,3.9,-8.0,3.0*[inhibitor],i,1.0*[inhibitor],99.0,-1.0,100.0
CC12CN3CCN(CC(C3)C1=NNC(=O)c1ccccc1N)C2,/,-134.5,/,/,/,/,/,/,/
Cc1cc(N/N=C/c2ccccc2O)c2ccccc2n1,254.0,/,14.0,186.0*,i,108.0,135.0,14.0,102.0
O=C(Nc1c(C(=O)C2CC2)oc2ccccc12)c1ccc(Cl)cc1,200.0,-114.2,1.0,111.0,i,145.0*,102.0,5.0,102.0
O=C(/C(=N\Nc1ccc(Br)cc1)Sc1nnnn1-c1ccccc1)c1ccccc1,166.7,/,-1.0,104.0,i,130.0*,107.0,-2.0,104.0
COc1ccc(C2NCCc3c2[nH]c2ccccc32)cc1COc1ccc(F)cc1 (stereo not given),423.3,2.4,2.0,140.0*,i,62.0*[inhibitor],205.0,69.0,114.0
CCCCCCCCCC[N+](C)(C)CC/C=C1/c2ccccc2Sc2ccc(Cl)cc21,249.8,/,147.0*,291.0*,+,108.0,321.0*,172.0*,115.0
Brc1ccc(Nc2ncnc3[nH]ncc23)cc1,407.4,-0.7,-30.0,68.0,i,73.0*[inhibitor],101.0,2.0,101.0
CC(=NNC(=O)CNC(=O)CCc1ccccc1)c1ccc(Cl)cc1,/,3.6,/,/,/,/,/,/,/
O=C(NN=Cc1ccc2ncccc2c1)c1cccc([N+](=O)[O-])c1,/,5.8,/,/,/,/,/,/,/
CCc1ccc(Nc2n[n+](-c3ccccc3)c(-c3ccc(N(CC)CC)cc3)s2)cc1,279.0,0.0,277.0*,65.0*,i,101.0,164.0,50.0,94.0
Clc1ccc(/C=N/Nc2ccccn2)cc1,329.0,/,0.0,111.0,/,128.0*,104.0,5.0,101.0
Cc1cccc(NC(=O)c2ccc(NCCc3ccccc3)c([N+](=O)[O-])c2)c1,312.6,2.9,0.0,107.0,i,135.0*,96.0,-4.0,99.0
O=C(C(=NNc1ccc([N+](=O)[O-])cc1)Sc1nnnn1-c1ccccc1)c1ccccc1,/,6.3,/,/,/,/,/,/,/
CC(C)(C)c1ccc(C(=O)NN=Cc2ccccn2)cc1,/,1.9,/,/,/,/,/,/,/
N=c1c2c(ncn1CCN1CCOCC1)Oc1ccc3ccccc3c1C2c1ccccc1 (stereo not given),166.4,4.8,15.0,141.0*,i,106.0,124.0,4.0,101.0
O=[N+]([O-])c1ccccc1/C=C/C=NNc1ccc(S(=O)(=O)Nc2ccc(Cl)cc2)cc1[N+](=O)[O-],/,11.8,/,/,/,/,/,/,/
COc1cccc(C=NNc2nn3cnnc3c3ccccc23)c1O,/,1.8,/,/,/,/,/,/,/
COC(=O)C1=C(NC(=O)c2ccccc2C)CCS1,448.7,-1.7,-15.0,54.0,i,46.0*[inhibitor],89.0,-30.0,92.0
